From ChEMBL document CHEMBL3244390, “New antiarrhythmic agents. 1. Primary alpha-amino anilides” (J Med Chem, 1979) come the findings set out here.

The subject of data set [1] is Mus musculus. Nature of the data set: Antiarrhythmic activity in Swiss albino mouse assessed as protection against chloroform-induced fibrillation at 100 mg/kg, sc relative to control. Format: functional, Heart. To be noted: route subcutaneous. The essentials:
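Mice (18–25 g) were dosed and exposed to CHCl3 vapor 20 min later until respiration ceased. Presence or absence of ventricular fibrillation was judged through the opened thorax, and protection was scored as the fraction of animals free of fibrillation. A preliminary 100 mg/kg dose was used to estimate doses for the full screen.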

Data set [2] concerns Mus musculus. Nature of the data set: Antiarrhythmic activity in sc dosed Swiss albino mouse assessed as protection against chloroform-induced fibrillation relative to lidocaine. Format: functional, Heart. The essentials: (§1)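 Mice (18–25 g) were dosed and observed for signs of toxicity. Twenty minutes after dosing they were exposed to CHCl3 vapor until respiration ceased, and ventricular fibrillation was scored by inspecting the opened thorax.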

In data set [3] the test system is Mus musculus. Nature of the data set: Antiarrhythmic activity in sc dosed Swiss albino mouse assessed as protection against chloroform-induced fibrillation relative to control. Format: functional. To be noted: Heart. The essentials:
as §1

The test system of data set [4] is Mus musculus. Nature of the data set: Toxicity in Swiss albino mouse assessed as induction of loss of righting reflex at 100 mg/kg, sc relative to control. Format: organism-based. The arrangement: dose 100 mg/kg, route subcutaneous. To be noted: in vivo. The essentials:
(§2)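 Single preliminary dose of 100 mg/kg. Mice (18–25 g) were watched for overt CNS toxicity signs, including convulsions, ataxia and loss of righting reflex, during the 20 min between treatment and exposure to CHCl3 vapor.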

The test system of data set [5] is Mus musculus. Briefly: Toxicity in Swiss albino mouse assessed as induction of ataxia at 100 mg/kg, sc relative to control. The arrangement: dose 100 mg/kg, route subcutaneous. To be noted: in vivo. Format: organism-based. The essentials: as §2
For data set [6], the system named is Mus musculus. Briefly: Toxicity in Swiss albino mouse assessed as induction of convulsions at 100 mg/kg, sc relative to control. The settings on record: in vivo. The arrangement: dose 100 mg/kg, route subcutaneous. Format: organism-based. The essentials: as §2
For data set [7], the system named is Canis familiaris. Nature of the data set: Toxicity in iv dosed coronary ligated dog assessed as concentration required to cause convulsions. Format: organism-based, Canis lupus familiaris. To be noted: in vivo. The essentials:
(§3)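 Clearing was defined as less than 5% ectopic beats for 5 min, and the infusion was shut off at clearing or when toxicity appeared. Doses are in mmol/kg, reported as means with standard deviations over the experiments.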

Data set [8] relates to Canis familiaris. Briefly: Antiarrhythmic activity in coronary ligated dog assessed as reduction of mean arterial blood pressure at 0.5 mg/kg, iv measured for 5 mins relative to control. Format: functional, Canis lupus familiaris, Artery.
Data set [9] has as its system Canis familiaris. Nature of the data set: Antiarrhythmic activity in coronary ligated dog assessed as reduction of ventricular rates at 0.5 mg/kg, iv measured for 5 mins relative to control. Format: functional, Canis lupus familiaris, Heart.
Data set [10] relates to Canis familiaris. Nature of the data set: Antiarrhythmic activity in iv dosed coronary ligated dog assessed as concentration required to reduce ventricular ectopic beats to <5% of total ventricular beats measured for 5 mins. Format: functional, Canis lupus familiaris, Heart. The essentials: as §3
The subject of data set [11] is Canis familiaris. Briefly: Toxicity in iv dosed coronary ligated dog assessed as concentration required to cause mortality measured 87 mins after end of infusion. To be noted: in vivo, 1.45 h. Format: organism-based, Canis lupus familiaris. The essentials:
(§4)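 Dogs with ventricular arrhythmias from coronary artery ligation (Harris method) received drug by infusion, with the ectopic beat incidence monitored. Clearing was defined as less than 5% ectopic beats for 5 min. Infusion was stopped at clearing or when toxicity was observed. The dose was recorded at the time of the endpoint. Mortality was noted, including death after the end of infusion.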

Data set [12] concerns Canis familiaris. Briefly: Antiarrhythmic activity in coronary ligated dog assessed as reduction of ventricular ectopic beats to <5% of total ventricular beats at 0.5 mg/kg, iv measured for 5 mins relative to control. Format: functional, Canis lupus familiaris, Heart. The arrangement: scale not given: the % may be the effect or the level left.
Data set [13] is described as follows: Half life in dog. Format: ADME, organism-based, Canis lupus familiaris. To be noted: in vivo.
The subject of data set [14] is Canis familiaris. Nature of the data set: Toxicity in iv dosed coronary ligated dog assessed as concentration required to cause mortality. Format: organism-based, Canis lupus familiaris. The settings on record: in vivo. The essentials:
as §4

Data set [15] in a line: Half life in human. Format: ADME, organism-based. The settings on record: in vivo.
Data set [16] in a line: Oral bioavailability in dog. The settings on record: in vivo. Format: ADME, organism-based, Canis lupus familiaris.

What is called ED50 is the dose at which the effect has come halfway, by size or by number of responders. As to `Cc1cc(C)c(NC(=O)CN)c(C)c1.Cl`, the Activity in the data set on Mus musculus [1] turned out to be 10%; in the data set with Mus musculus [4], 0%; in the data set on Mus musculus [5] it was 100%; in the data set on Mus musculus [6], 80%. Further, the “Ratio ED50” value in the data set with Mus musculus [2] worked out at 0.3. The ED50 in the data set on Mus musculus [3] was 790 µmol/kg.
In general, half-life refers to how long it takes for the measured level to halve. Regarding `Cc1cccc(C)c1NC(=O)CN.Cl`, the Activity in the data set on Canis familiaris [7] turned out to be 0.48 mmol/kg; in the data set with Canis familiaris [8] it was 85 Torr; with Canis familiaris [9] it was 123 bpm; in the data set with Canis familiaris [10], 0.48 mmol/kg; with Mus musculus [1], 10%; in the data set with Mus musculus [4] it was 0%. Further, the Activity with Canis familiaris [11] was 0.56 mmol/kg; in the data set on Mus musculus [5] it was 0%; with Canis familiaris [12], 0%; in the data set on Mus musculus [6] it was 0%. Moreover, the “Ratio ED50” value in the data set with Mus musculus [2] is given as 0.3. In addition, the 50% effective dose (ED50) in the data set on Mus musculus [3] amounted to 900 µmol/kg. This compound also had a half-life in data set [13] of 3.7 h.
With `Cc1cccc(C)c1NC(=O)C(N)c1ccccc1.Cl` (stereo unspecified), the Activity with Mus musculus [1] was 80%; with Mus musculus [4] it was 100%; in the data set on Mus musculus [5] it was 100%; with Mus musculus [6], 100%. Also, the “Ratio ED50” value in the data set on Mus musculus [2] is given as 1.2. Further, the ED50 in the data set with Mus musculus [3] worked out at 220 µmol/kg.
`CCc1cccc(CC)c1NC(=O)C(N)CC.Cl` (stereo unspecified): the Activity in the data set with Mus musculus [1] amounted to 100%; in the data set on Mus musculus [4] it was 0%; in the data set with Mus musculus [5], 100%; with Mus musculus [6], 100%. The “Ratio ED50” value in the data set with Mus musculus [2] turned out to be 1.2. Further, the ED50 in the data set with Mus musculus [3] amounted to 230 µmol/kg.
Turning to `CCc1cccc(CC)c1NC(=O)C(C)N.Cl` (stereo unspecified), the Activity in the data set with Canis familiaris [7] came to 0.23 mmol/kg; in the data set with Canis familiaris [8] it was 140 Torr; in the data set on Canis familiaris [9] it was 124 bpm; in the data set with Canis familiaris [10], 0.26 mmol/kg; in the data set on Mus musculus [1], 20%; in the data set on Mus musculus [4], 0%. In addition, the Activity with Mus musculus [5] was 100%; with Canis familiaris [12] it was 2%; with Canis familiaris [14], 0.45 mmol/kg; in the data set on Mus musculus [6] it was 10%. Further, the “Ratio ED50” value with Mus musculus [2] is recorded as 0.5. The 50% effective dose (ED50) in the data set on Mus musculus [3] is 530 µmol/kg.
`Cc1cccc(C)c1NC(=O)[C@@H](C)N.Cl`: the Activity in the data set with Canis familiaris [7] was 0.21 mmol/kg; in the data set on Canis familiaris [8] it was 105 Torr; in the data set with Canis familiaris [9] it was 123 bpm; in the data set with Canis familiaris [10], 0.31 mmol/kg; in the data set with Mus musculus [1], 10%; in the data set with Mus musculus [4] it was 0%. Further, the Activity in the data set on Mus musculus [5] came out at 70%; with Canis familiaris [12], 0%; in the data set with Mus musculus [6] it was 0%. The “Ratio ED50” value with Mus musculus [2] is given as 0.3. Also, in the data set with Mus musculus [3], the 50% effective dose (ED50) worked out at 930 µmol/kg.
For the compound `CCC(N)C(=O)Nc1c(C)cccc1C.Cl` (stereo unspecified), the half-life in data set [13] is 1.5 h.
For the compound `CCc1cccc(CC)c1NC(=O)CN.Cl`, the Activity stood at 10% in the data set with Mus musculus [1], 0% in the data set on Mus musculus [4], 100% in the data set on Mus musculus [5] and 0% in the data set with Mus musculus [6]. Besides, the “Ratio ED50” value with Mus musculus [2] is 0.2. For the same compound, in the data set on Mus musculus [3], the 50% effective dose (ED50) was 1200 µmol/kg.
`CCc1cccc(C)c1NC(=O)CN.Cl`: the Activity with Mus musculus [1] amounted to 20%; in the data set with Mus musculus [4], 0%; with Mus musculus [5], 100%; in the data set on Mus musculus [6] it was 0%. The “Ratio ED50” value in the data set with Mus musculus [2] was found to be 0.2. Moreover, the ED50 with Mus musculus [3] is 1300 µmol/kg.
In the case of `Cc1cccc(C)c1NC(=O)[C@H](C)N.Cl`, the Activity is 85 Torr in the data set on Canis familiaris [8]; 99 bpm with Canis familiaris [9]; 0.11 mmol/kg with Canis familiaris [10]; 0% with Mus musculus [1]; 0% in the data set with Mus musculus [4]; 0% in the data set with Mus musculus [5]. The Activity in the data set on Canis familiaris [12] and with Mus musculus [6] was 0% throughout. In addition, the “Ratio ED50” value with Mus musculus [2] amounted to 0.1. In addition, the ED50 with Mus musculus [3] is 3100 µmol/kg.
Take `CCN(CC)CC(=O)Nc1c(C)cccc1C.Cl`: the Activity with Canis familiaris [7] was determined as 0.27 mmol/kg; with Canis familiaris [8], 101 Torr; with Canis familiaris [9], 133 bpm; with Canis familiaris [10] it was 0.21 mmol/kg; in the data set on Mus musculus [1], 100%; in the data set on Mus musculus [4], 100%. Moreover, the Activity in the data set with Mus musculus [5] came out at 100%; in the data set on Canis familiaris [12], 4%; in the data set on Mus musculus [6], 100%. For the same compound, the ED50 in the data set on Mus musculus [3] worked out at 260 µmol/kg.
What is called bioavailability is dose-corrected exposure relative to a reference, in per cent. On to `Cc1cccc(C)c1NC(=O)C(C)N.Cl` (racemic) [TOCAINIDE HYDROCHLORIDE], for which the Activity in the data set with Canis familiaris [7] came out at 0.3 mmol/kg; in the data set on Canis familiaris [8] it was 108 Torr; in the data set with Canis familiaris [9], 148 bpm; in the data set on Canis familiaris [10] it was 0.32 mmol/kg; with Mus musculus [1], 20%; in the data set on Mus musculus [4], 0%. Further, the Activity in the data set on Mus musculus [5] came to 10%; with Canis familiaris [12], 2%; with Mus musculus [6] it was 0%. Further, the “Ratio ED50” value with Mus musculus [2] amounted to 0.2. Besides, the 50% effective dose (ED50) in the data set on Mus musculus [3] stood at 1300 µmol/kg. For the same compound, the half-life in data set [15] is 11 h; in data set [13] it was 4.7 h. The compound further registered a bioavailability in data set [16] of 80%.
